# Bioassay records as filed in PubChem.
# 697 NFkB inh – inhibitors of the PMA/ionomycin-induced NF-kB reporter in 697 B cells; hit rate 0.33% among 330,000; 697 B-cell NF-kB luciferase reporter, 16 h; AID 435022; inhibition, % at 4 µM; in the data active = inhibition above about 35%
# HSF1 activator – increases HSF-1 driven luciferase reporter signal. NIH3T3-HGL HSF-1 luciferase reporter, MG132, 8 h; 100% = twice DMSO control signal. activation, % at 9 µM. hit rate 1.7% among 300,000. AID 504408;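 active = mean replicate activation of at least 50% with a set share of replicates each reaching 50%; inconclusive = only one of those two conditions met; inactive = mean below 50% and too few replicates reaching it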;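 note: 0% = median of the neutral control wells and 100% = twice that signal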
# HSF1 inhib – HSF1 inhibition; NIH3T3-HGL HSE-luciferase, MG132-induced, luminescence 8 h; stronger effect = lower value; activity change, negative = inhibition, % at 7.5 µM (by protocol); hit rate 0.77% among 300,000; AID 2098;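 active = more than half of replicate wells show activity change below -50%, luminescence cut by over half; inconclusive = some wells, but at most half, below -50%; inactive = no replicate well below -50%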;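 note: luciferase reports HSF-1 transcriptional activity via heat shock element; 0% = median of DMSO wells and -100% = zero luminescence signal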
# T cruzi repl – T. cruzi replication inhibition | T. cruzi beta-gal in NIH3T3, luminescence, 90 h | inhibition, % (no concentration beside the values) | hit rate 1.4% among 300,000 | AID 1885;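 active = mean inhibition across valid replicates above about 55%, limit read from the data; inconclusive = mean below that limit but half or more replicates reach it; inactive = mean below it, under half of replicates reach it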;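 note: signal also drops with host cell toxicity which is not excluded here; 0% = plate median of DMSO wells and 100% = zero luminescence signal; higher percent means less beta-gal luminescence so fewer parasites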
#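 System – NIH/3T3 host cells with β-galactosidase reporter T. cruzi · Doses – single 50 nL compound addition per well in DMSO · Reagent – 5000 T. cruzi trypomastigotes/well · Medium – Low-serum DMEM with 2% FBS · Timing – ≥90 h infection period, 3 h prior cell attachment · Evaluation – parasite load inhibition, % · Technique – GalScreen luminescence, 60 min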
# GPR7 antag – antagonists of human GPR7 (neuropeptides B/W receptor 1). P48145. GPR7-expressing cells, fluorescence antagonist assay. inhibition, % at 4.4 µM. hit rate 1.1% among 290,000. AID 1861; in the data active = inhibition above about 16%, passing the limit was not always enough;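 note: cells stimulated with the agonist NPW; 0% = agonist with vehicle and 100% = vehicle without agonist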
# Target sequence (P48145 whole entry, looked up): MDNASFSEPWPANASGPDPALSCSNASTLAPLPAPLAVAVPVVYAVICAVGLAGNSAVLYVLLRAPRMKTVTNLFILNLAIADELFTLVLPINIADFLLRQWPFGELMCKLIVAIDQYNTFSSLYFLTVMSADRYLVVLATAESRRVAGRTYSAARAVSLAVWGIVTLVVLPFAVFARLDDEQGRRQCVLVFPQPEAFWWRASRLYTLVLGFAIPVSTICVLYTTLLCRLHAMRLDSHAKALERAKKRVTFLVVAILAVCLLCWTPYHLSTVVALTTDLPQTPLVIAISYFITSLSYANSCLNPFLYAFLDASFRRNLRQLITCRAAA
# Jurkat NFkB inh – inhibitors of the PMA/ionomycin-induced NF-kB reporter in Jurkat cells; AID 435003; PMA/ionomycin-induced NF-kB luciferase reporter, luminescence; inhibition, % at 4 µM; hit rate 0.53% among 330,000; in the data active = inhibition above about 50%
# Jurkat NFkB conf – lowers PMA/ionomycin-induced NF-kB signal in Jurkat cells; shares compounds with Jurkat NFkB inh; Jurkat NF-kB luciferase, 16 h; hit rate 27% among 2,700; inhibition, % at 4 µM;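 active = inhibition reaching about 45% at 4 µM in either replicate, limit read from the data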;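 note: plate controls were PMA/ionomycin stimulated DMSO wells for no effect and unstimulated DMSO wells for full effect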
# * hit, by the source's call; ? = inconclusive; · = no result shown. In the library only some 4.8% were active in any assay of this set; here they are far more common.
SMILES,697 NFkB inh,HSF1 activator,HSF1 inhib,T cruzi repl,GPR7 antag,Jurkat NFkB inh,Jurkat NFkB conf
CCCOc1ccc(C(=O)NNC(=S)NC(C)=O)cc1,-5.3,4.2,7.2,-8.7,-8.8,1.3,·
CNc1ccccc1C(C)(C)c1cc(-c2cccc(OC)c2)no1,-26.6,-9.7,-9.9,15.3,-6.0,50.8*,27.1
COC(=O)CSc1nnc(CNC(=O)c2ccc(S(=O)(=O)N3CCOCC3)cc2)n1C,-5.9,-0.8,-0.1,-11.4,-9.9,-0.4,·
CCCc1cc(C(=O)N/N=C/c2ccc(CC)s2)c2ccccc2n1,-30.5,6.7,-8.5,-32.8,11.0,56.2*,48.2
COc1ccccc1Oc1ccc(-c2cnc3ccccc3n2)cc1[N+](=O)[O-],-70.1,-4.6,4.5,-17.1,5.1,59.5*,-2.6
CCOc1ccc(S(=O)(=O)NCCC(=O)NCCOc2ccccc2)cc1,-2.2,2.7,13.2,-7.6,·,13.7,·
CCOC(=O)C1=C(C)NC(C)=C(C(=O)OCC)C1c1cn(-c2ccccc2)nc1-c1ccco1,9.5,32.0,9.7,-9.8,-7.1,-3.6,·
CN=c1scc(-c2cccs2)n1/N=C/c1ccccc1O,-15.4,-91.4,-89.9*,7.0,-5.6,77.5*,81.5*
COc1ccc(CC(=O)NCc2ccc(-n3cccc3)cc2)cc1OC,-48.1,-19.1,-5.3,-44.0,5.1,55.0*,17.6
Cc1onc(-c2ccccc2)c1C(=O)N1CCN(c2ncccn2)CC1,10.1,-0.2,-0.4,2.2,-1.4,-2.3,·
CCCCCCCCn1c2c(c(=N)c3ccccc31)CCC2,25.9,3.8,4.8,60.4*,66.8*,99.1*,68.7*
O=C(CNC(=O)N1CC(=O)Nc2ccccc21)Nc1cc(Cl)ccc1Cl,-0.9,42.5,17.1,-12.0,-0.1,5.9,·
CN1CCN(S(=O)(=O)c2cccc(C(=O)NC3CCCC3)c2)CC1,14.9,-9.0,-8.0,-1.1,·,0.7,·
O=C(N/N=C/c1ccccc1)c1[nH]c2ccc(Br)cc2c1-c1ccccc1,34.4,-31.4,-12.3,-7.9,-7.1,57.8*,8.3
Cc1ccc(-c2cc(C(F)F)n3ncc(C(=O)N4CCc5ccccc54)c3n2)cc1,-46.1,-5.3,1.6,1.3,-8.6,61.0*,46.8*
CCCNC(=O)Cn1cnc2sc(C(=O)N3CCCC(C(=O)OCC)C3)c(C)c2c1=O (stereo not given),-4.3,-17.5,-6.5,-8.8,-1.3,-7.4,·
COC(=O)c1ccc(C(=O)NC2CCCc3c2cnn3-c2ccccc2F)nc1 (stereo not given),-43.9,-6.2,-3.3,-29.8,8.9,56.0*,24.0
O=C(CCC(=O)N1CCSc2ccccc21)NCc1ccccc1,4.4,2.6,0.4,-1.5,-1.0,-11.0,·
CCCCSc1nc(N)c(C#N)c(-c2cccs2)c1C#N,-3.2,-11.5,3.1,26.9,-16.0,10.4,·
NS(=O)(=O)c1ccc(CCNC(=O)CSc2nc3ccsc3c(=O)n2C2CC2)cc1,-0.4,4.6,-6.2,11.6,-2.0,14.7,·
COc1cc(-c2noc(C)c2C#Cc2ccsc2)cc(OC)c1OC,-34.0,-32.4,-20.1,13.6,26.4,62.6*,56.8*
COC(=O)c1cnn(-c2ccccc2)c1-n1cccc1C=O,14.9,-3.2,8.5,-6.4,3.2,-2.5,·
CC(C)(C)c1ccc(C(=O)Nc2ccccc2Cl)cc1,-106.4,-21.4,-5.4,19.2,-14.8,-248.6,-167.2
CC(Oc1ccc(Br)cc1)C(=O)O/N=C(\N)c1ccncc1 (stereo not given),1.5,26.2,17.0,16.6,-12.2,-5.4,·
Cn1nnc2cc(C(=O)Nc3ccc4ccccc4c3)ccc21,-166.4,35.1,11.0,-3.8,-1.3,-162.6,-67.3
SMILES,697 NFkB inh,HSF1 activator,HSF1 inhib,T cruzi repl,GPR7 antag,Jurkat NFkB inh,Jurkat NFkB conf
O=C(COc1ccc2ccccc2c1Br)Nc1ccncc1,0.3,10.2,-5.3,-13.0,13.9,55.9*,31.6
CN(C(=O)COC(=O)c1cccc(S(=O)(=O)N2CCOCC2)c1)C1CCS(=O)(=O)C1 (stereo not given),-5.8,-4.5,-4.4,3.0,·,10.0,·
COc1ccccc1/C=N/N1C(=O)C(CC(=O)Nc2ccc([N+](=O)[O-])cc2OC)SC1=Nc1cccc(C)c1C (stereo not given),-100.7,12.6,-6.3,41.0,0.8,68.8*,22.5
COc1cc2c(cc1OC)C1Cc3ccc(OC)c(OC)c3CN1CC2 (stereo not given),-11.2,-2.7,-13.2,51.4,-13.5,-12.5,·
Cc1c(C)c2cccnc2c2ncccc12,-65.0,·,·,·,·,78.3*,83.7*
Cc1nn(-c2ccccc2)c(C)c1/C=N/NC(=O)c1cc(-c2ccc(Cl)s2)[nH]n1,-2.6,-4.7,0.7,16.3,-0.1,71.7*,33.5
O=C1c2ccccc2NC(c2cccc(F)c2)N1Cc1ccco1 (stereo not given),-9.2,37.6,30.8,-7.3,-12.8,-14.0,·
O=C(Nc1ncccn1)c1cc([N+](=O)[O-])cc([N+](=O)[O-])c1,-32.4,-2.6,-8.2,?,-2.6,12.0,·
CCOc1ccc(C(=O)COC(=O)c2cc([N+](=O)[O-])ccc2N2CCOCC2)cc1,-22.8,-4.6,-0.6,10.2,·,52.5*,6.7
CCCCS(=O)(=O)N1CCCC(C(=O)NCC2CCCO2)C1 (stereo not given),12.3,-14.7,-10.9,5.4,-12.6,-8.0,·
COC(=O)c1nn(-c2ccc3c(c2)CCN3C(C)=O)cc1O,9.7,-60.9,-58.4*,-4.9,2.4,53.2*,66.8*
Cc1nnc(SCC(=O)Nc2nsc(-c3ccc(C(C)(C)C)cc3)n2)s1,-136.4,50.6*,21.7,-4.0,-9.3,-153.2,-81.6
CCN1CCN(c2cc(C)c3cc(NC(=O)c4ccc(OC)c(OC)c4)ccc3n2)CC1,-63.1,8.0,2.7,30.8,-7.7,56.9*,29.0
CCc1ccc(NC(=O)c2cnn(-c3ccccc3)c2C2CCNCC2)cc1,-16.3,-23.0,-5.0,-10.4,-7.2,-5.0,·
CCOC(=O)CC(=O)CSc1nc2c(sc(=S)n2-c2ccc(OCC)cc2)c(=O)[nH]1,14.9,0.3,-9.3,22.7,5.4,2.4,·
Cc1ccccc1-n1ncc2c(SCC(=O)NC3CCCC3)ncnc21,-20.3,-6.7,1.5,-11.7,2.3,12.5,·
O=C(c1cc(-c2ccc(F)cc2)no1)N1CCN(Cc2ccc3c(c2)OCO3)CC1,7.8,3.8,-4.6,7.8,12.9,10.6,·
CC(C)C(=O)Nc1cccc(-c2nc3ccccc3o2)c1,-15.8,-20.8,-10.5,-15.2,1.4,-8.7,·
COc1ccccc1C(=O)Nc1ccc2c(c1)nc(CCNC(=O)c1ccccc1)n2C,-28.2,-7.9,-7.0,-0.5,-2.1,53.7*,29.1
Cc1ccc(OCC(=O)O)c(-n2nc3ccccc3n2)c1,9.2,-9.3,-4.7,-3.1,-8.8,1.7,·
